System: MS2 coat protein
Test: apparent Kd, MS2 coat protein; higher = weaker binding; RNA-MaP array; FMN 200 µM where present
Summary of the method: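 The apparent Kd is the median of filtered binding-curve fits, one per cluster, to green signal normalised to red-channel RNA signal and control-cluster median Fmax. The clusters were on Illumina sequencing chips, and stalled E. coli RNA polymerase had transcribed the designs on them. Titration used SNAP-549-labelled MS2 coat protein from 0.7 or 1.5 nM, doubling to 3 µM, without and then with constant ligand, in 100 mM Tris-HCl pH 7.5, 80 mM KCl, 4 mM MgCl2, BSA, DTT, yeast tRNA and Tween-20.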

[1] = designed as: OFF switch for flavin mononucleotide, no ligand
[2] = ligand present: flavin mononucleotide, designed as: OFF switch for flavin mononucleotide
[3] = designed as: ON switch for flavin mononucleotide, no ligand
[4] = ligand present: flavin mononucleotide, designed as: ON switch for flavin mononucleotide

| Sequence | apparent Kd [1] | apparent Kd [2] | apparent Kd [3] | apparent Kd [4] |
| --- | --- | --- | --- | --- |
| UAUAUACAUGAGGAUCACCCAUGUGAGGAUAUGCUUUAUUAUUAUUAUUAUUAUUAUUGCAGAAGGUACAUUAU | 0.0289 µM | 0.0288 µM |  |  |
| UAUAUAUAGGCAGGAUAUACAUGAAUAUAUAUAAUAUAGUAUGAUGUAACAUGAGGAUCACCCAUGUAGAAGGGCCAAUAUAUA | 0.0362 µM | 0.0839 µM |  |  |
| UAUAUAUAGGCAGGAUAUACAUGUAUAUAUAAUAUAUUAUAUAAUAUAACAUGAGGAUCACCCAUGUAGAAGGGCCAUAAUAUA | 0.0584 µM | 0.0837 µM |  |  |
| UAUAUAUAGUAAGGAUAUGUAAUUAUCUUAUAAACAGAAGGUACUGACAUGAGGAUCACCCAUGUUUUAGUGUGGGCAUGUAGA | 0.0569 µM | 0.0601 µM |  |  |
| UAUAUAUAGUAAGGAUAUGUAAUUAUUUAAUAAACAGAAGGUACUGACAUGAGGAUCACCCAUGUUUUAGUGUGGGCAUGUAGA | 0.0805 µM | 0.135 µM |  |  |
| UAUAUAUAGUAAGGAUAUGUAUAUAAUUUAUAAACAGAAGGUACUGACAUGAGGAUCACCCAUGUUUUAGUGUGGGCAUGUAGA | 0.0727 µM | 0.141 µM |  |  |
| UAUAUAUAGUAAGGAUAUGUAUAUAUUCUAUAAACAGAAGGUACUGACAUGAGGAUCACCCAUGUUUUAGUGUGGGCAUGUAGA | 0.0339 µM | 0.0305 µM |  |  |
| UAUAUAUAGUAAGGAUAUGUAUAUAUUGUAUAAACAGAAGGUACUGACAUGAGGAUCACCCAUGUUUUAGUGUGGGCAUGUAGA | 0.0765 µM | 0.121 µM |  |  |
| UAUAUAUAGUAAGGAUAUGUAUAUAUUUGAUAAACAGAAGGUACUGACAUGAGGAUCACCCAUGUUUUAGUGUGGGCAUGUAGA | 0.0628 µM | 0.0786 µM |  |  |
| UAUAUAUAGUAAGGAUAUGUAUAUAUUUUACAAACAGAAGGUACUGACAUGAGGAUCACCCAUGUUUUAGUGUGGGCAUGUAGA | 0.0578 µM | 0.06 µM |  |  |
| UAUAUAUAGUAAGGAUAUGUAUAUGUUUUAUAAACAGAAGGUACUGACAUGAGGAUCACCCAUGUUUUAGUGUGGGCAUGUAGA | 0.0584 µM | 0.092 µM |  |  |
| UAUAUAUAGUAAGGAUAUGUAUUAAUUUUAUCAACAGAAGGUACUGACAUGAGGAUCACCCAUGUUUUAGUGUGGGCAUGUAGA | 0.084 µM | 0.109 µM |  |  |
| UAUAUGUCAGGAUAUCGAUUGGAGCGGAAUUUAGCUUUGGUCGAGAAGGGACAUGAGGAUCACCCAUGUUCAAC | 0.0198 µM | 0.0378 µM |  |  |
| UAUAUGUCAGGAUAUCGAUUGGUACGGAAUUCGGUACUGGUUGAGAAGGGACAUGAGGAUCACCCAUGUUUUUC | 0.0385 µM | 0.228 µM |  |  |
| UAUAUGUCAGGAUAUUAGUUGUGGACGAAUAAGACUUCUGCUGAGAAGGGACAUGAGGAUCACCCAUGUUCCUC | 0.0158 µM | 0.0194 µM |  |  |
| UAUAUUUAUGUAGGAUAUGGUAUAUAAAAUAUACCAGAAGGACAUGAGGAUCACCCAUGUAUGAAAUUCCAUAAUAACCGUGUA | 0.0111 µM | 0.0122 µM |  |  |
| UAUAUUUAUGUAGGAUAUGGUAUAUAAAAUAUACCAGAAGGACAUGAGGAUCACCCAUGUAUGAAAUUCCAUAAUAAGCGUGUA | 0.0122 µM | 0.0138 µM |  |  |
| UAUAUUUAUGUAGGAUAUGGUAUAUAAAAUAUACCAGAAGGACAUGAGGAUCACCCAUGUAUGAAAUUCCAUAAUUACCGUGUA | 0.00998 µM | 0.0113 µM |  |  |
| UAUCAAUUUAUGGGUUUAGAUUAUGAGGAUAUCAUUUUUUUAUACAUGAGGAUCACCCAUGUUACUGAGAAGGCAUAAUUAAUA |  |  | 0.0174 µM | 0.00621 µM |
| UAUCGUUCCGAGGAUAUGAGGCGACUGGCGCGAUCAGAAGGCGGAACAUGAGGAUCACCCAUGUUCCUUACCUU | 0.0122 µM | 0.0205 µM |  |  |
| UAUGCCUUUGUGAGGAUAUACUUUGUUUGGUCGUAGUAGAAGGCACAUGAGGAUCACCCAUGUAGAUUUUUGGU | 0.0275 µM | 0.0722 µM |  |  |
| UAUGUAUUCGUAGGAUAUCCGUUAAAACCAUGUGGAGAAGGACGAACAUGAGGAUCACCCAUGUAUCAUGGUGUAGACAAUUUU | 0.0555 µM | 0.321 µM |  |  |
| UAUGUGUCAGGAUAUUAAUUAUUGGAGAAUGUGACGAUGAUUAAGAAGGGACAUGAGGAUCACCCAUGUUCAUC | 0.0204 µM | 0.0336 µM |  |  |
| UAUUAAUGCAAGGAUAUGCUUUUAAUUUUUUUUGCAGAAGGUGCAACAUGAGGAUCACCCAUGUUUCAGGGUAU | 0.0421 µM | 0.0576 µM |  |  |
| UAUUAGCUAGGAUAUACAUGAGGAUCACCCAUGUCACGGGUCCACUCGUCCUAUGCGUGUAGAAGGAGCGACCC | 0.0206 µM | 0.0224 µM |  |  |
| UAUUUAAGAGGAUAUACAUGAGGAUCACCCAUGUAUAUUAAUAUACAUGAUUUUUUAUGUAGAAGGCUUGGGUA | 0.0255 µM | 0.0584 µM |  |  |
| UAUUUACGAGGAUAUCGUUUUUUUCACAUGAGGAUCACCCAUGUUGUUUAUGUUGCGUUGCGAGAAGGCGUUUGUU | 0.0311 µM | 0.023 µM |  |  |
| UAUUUAUAAUAUAUUAACAUGAGGAUCACCCAUGUCGCUAGACAGGAUAUAUUUUAUUUUUUUAAGUAGAAGGGUCAUAUAUUU |  |  | 0.068 µM | 0.0859 µM |

| Sequence | apparent Kd [1] | apparent Kd [2] | apparent Kd [3] | apparent Kd [4] |
| --- | --- | --- | --- | --- |
| UCACACCACGUUAGGAUAUCGCUGGACAAAACUGGCGAGAAGGAACAUGAGGAUCACCCAUGUGACUUCAAGGU | 0.0162 µM | 0.0185 µM |  |  |
| UCACGGGUUUGAGGAUAUAUUAUUAUUAUUUAAAUAGAAGGCAAAGAAAUUGUUAUUUCACUAUACAUGAGGAUCACCCAUGUU | 0.0254 µM | 0.0234 µM |  |  |
| UCAGUAGAGUCAGGAUAUACGAAAGAAGAUCCUUACAUGAGGAUCACCCAUGUAGAAGGGACUCUACUGUAAGUCGGAAACGAC | 0.129 µM | 0.192 µM |  |  |
| UCAGUAGAGUCAGGAUAUACGUCCAAAUUUCCUCACAUGAGGAUCACCCAUGUAGAAGGGACUCUACUGUAAGUCGGAAACGAC | 0.00742 µM | 0.031 µM |  |  |
| UCAGUAGAGUCAGGAUAUACGUUAAAAUUUCCUCACAUGAGGAUCACCCAUGUAGAAGGGACUCUACUGUAAGUCGGAAACGAC | 0.0352 µM | 0.686 µM |  |  |
| UCAUAACAUGAGGAUCACCCAUGUCAGGAUAUGAUACUAUGUACUUCGGUACAUAGUAUCAGAAGGGACAUACU | 0.0968 µM | 0.153 µM |  |  |
| UCAUAUAUACAAGGAUAUCAAUUAUAUACACAUCCUACAUGAGGAUCACCCAUGUUUUAUUUUUUUGAGAAGGUGUAUUGUCGG |  |  | 0.0241 µM | 0.0321 µM |
| UCAUUAUAAAUCCAUCAUAACUACAUGAGGAUCACCCAUGUGCAGGAUAUCGAUUUUUUAACUUUCGAGAAGGGCAAUUACAGA | 0.0376 µM | 0.0961 µM |  |  |
| UCAUUUAAUACAGGAUAUGUUAUUAUACAGUUGUUUGGUUAUUACAUUAUAACAGAAGGGUAGAACAUGAGGAUCACCCAUGUA |  |  | 0.179 µM | 0.0794 µM |
| UCAUUUCAGAAAGGAUAUUAAUUCAUGACGAUACAUGAGGAUCACCCAUGUUAAGAAGGUUCUAAUACAAAUAAUGCAUUGUUC | 0.0132 µM | 0.0105 µM |  |  |
| UCCAGGCGAGGAUAUACUUAGAUUUUUUCGUUUAGUCUCGAACAUGAGGAUCACCCAUGUAGAAGGUGCUUCAC | 0.0456 µM | 0.042 µM |  |  |
| UCCCGAAGGCGGGCCGACCAUACAUGAGGAUCACCCAUGUCGAGAAGGUGCUCACGGGUGGGUGGCAAGGAUAUCGGGUCGGAU |  |  | 0.0938 µM | 0.0423 µM |
| UCCGAUGUACAUGAGGAUCACCCAUGUCACAUGCCCGUGACACAGGAUAUCCAGGAUAGGCCAAAGGAGAAGGGUGAUCCGCGG |  |  | 0.0643 µM | 0.0945 µM |
| UCCUCACAUGAGGAUCACCCAUGUCAGGAUAUAGGAGAUGGCAGAAAUCCUGCCAUCGCUAGAAGGGACUGGCA | 0.0438 µM | 0.154 µM |  |  |
| UCCUUUAAUACAGGAUAUGUUAUUAUACAGUUGUUUGCUUAUUACUUUAUAACAGAAGGGUAGAACAUGAGGAUCACCCAUGUA |  |  | 0.076 µM | 0.05 µM |
| UCGAAAAUACAAGGAUAUCAAUUGUAGCUAAAUUCAACAUGAGGAUCACCCAUGUAACUAUGGAGUGAGAAGGUGUAGUAAUUU |  |  | 0.113 µM | 0.45 µM |
| UCGACGAAAGUCGAACGAUGUAGCAGAAGGACAUGAGGAUCACCCAUGUCAGCUGUAACAGCCAUGUAGGAUAUGCUACAUCGG | 0.00443 µM | 0.00537 µM |  |  |
| UCGAGUCAUGAGAAGGACUGAUGUUACAUGAGGAUCACCCAUGUCAUGGGUAGGAUAUCAUUGACACGGCUGUACCUCUCUUAC |  |  | 0.196 µM | 0.0477 µM |
| UCGAUCGGAGGAUAUGCUAAUGCAACUACUGCAGUUUCAAAACAUGAGGAUCACCCAUGUAGAAGGCCGAUAUA | 0.017 µM | 0.0156 µM |  |  |
| UCGCCAGGUACAGGAUAUGUGGAUCAGUCAAGUAACUUGCUGAACAUGAGGAUCACCCAUGUAUCACAGAAGGGUGCCUCAAAA |  |  | 0.199 µM | 0.0108 µM |
| UCGCUGCGAGGAUAUACAUGAGGAUCACCCAUGUACGGGUCCGGGUUUUCGUCCAUUAGUAGAAGGCGCAGUGA | 0.156 µM | 0.0606 µM |  |  |
| UCGCUGCGAGGAUAUACAUGAGGAUCACCCAUGUGCGGGUCCGGGUCUUCGUCCAUUAGUAGAAGGCGCAGUGA | 0.122 µM | 0.212 µM |  |  |
| UCGGCGCGAGGAUAUACGUUUGCUUUUUUGGGUCGUUGCGUACAUGAGGAUCACCCAUGUAGAAGGCGCGCCGC | 0.0274 µM | 0.187 µM |  |  |
| UCGGCGCGAGGAUAUACGUUUGCUUUUUUUUGUCGUUGCGUACAUGAGGAUCACCCAUGUAGAAGGCGCGCCGC | 0.0167 µM | 0.031 µM |  |  |
| UCGGCGCGAGGAUAUACGUUUGCUUUUUUUUGUUUUUGUGUACAUGAGGAUCACCCAUGUAGAAGGCGCGCCGC | 0.0181 µM | 0.0249 µM |  |  |
| UCGGCGCGAGGAUAUGCGGUUCCUCCCUAGGGCCGGAGCGUACAUGAGGAUCACCCAUGUAGAAGGCGCGCCGC | 0.0123 µM | 0.015 µM |  |  |
| UCGGCGCGAGGAUAUGCGGUUCCUUCUUCGGGCCGGAGCGUACAUGAGGAUCACCCAUGUAGAAGGCGCGCCGC | 0.0136 µM | 0.0153 µM |  |  |

Reference: the EternaBench riboswitch data
